Records with an inconclusive call do not appear. Active and inactive are the calls of the source.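 The calls were made as follows: active = compounds whose fitted half-maximal concentration lies within ten times the top tested dose in every run, with signal falling; inconclusive = runs disagree, or unclear curves such as poor fits; inactive = every run inactive, including rises in signal.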
System: Vibrio harveyi BB721 quorum sensing luminescence, 9 h
Assay: QS-driven bacterial bioluminescence blockers – strain BB721, dry powder, set 3, counter-screen for LuxS inhibitor project, dose response (AID 493103)
Conditions: not given
How it was run: (§1)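 Material: V. harveyi BB721 quorum-sensing strain / Input: bacterial culture diluted to starting OD600 of 0.0005 / Buffer or medium: AB medium / Times: 9 h compound exposure, 30 °C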

SMILES	AC50
O=C1C=C/C(=C/Br)O1	4.47 µM
C=Cn1c(C(=O)O)ccc1-c1ccc(Cl)cc1	16.2 µM
C[C@H](CO)N1C[C@H](C)[C@@H](CN(C)Cc2ccc3c(c2)OCO3)Oc2c(NC(=O)NC3CCCCC3)cccc2C1=O	8.89 µM
C[C@@H]1CN([C@H](C)CO)C(=O)c2ccccc2-c2ccccc2CO[C@@H]1CN(C)Cc1ccc(Oc2ccccc2)cc1	13.8 µM
O=S(=O)(Nc1cccnc1)c1ccc(Oc2ccccc2)cc1	1.02 µM

System: not listed separately
Assay: as above
Conditions: Vibrio harveyi BB721 quorum sensing luminescence, 9 h; at 16 µM (top of the series)
How it was run: as §1

SMILES	activity change, negative = inhibition
C[C@@H]1CN([C@H](C)CO)C(=O)c2cccc(NC(=O)Nc3ccc(C(F)(F)F)cc3)c2O[C@@H]1CN(C)C(=O)Nc1ccc(C(F)(F)F)cc1	-11.1% (inactive)
Cc1ccc(S(=O)(=O)Nc2ccc3c(c2)CC(=O)N([C@@H](C)CO)C[C@@H](C)[C@H](CN(C)C(=O)Nc2ccc(F)cc2)O3)cc1	3.81% (inactive)
C[C@@H]1CN([C@@H](C)CO)C(=O)Cc2cc(NC(=O)CCN3CCOCC3)ccc2O[C@H]1CN(C)C(=O)Nc1ccc(C(F)(F)F)cc1	6.93% (inactive)
O=S(=O)(Nc1ccccn1)c1ccccc1	1.3% (inactive)
C[C@@H]1CN([C@@H](C)CO)C(=O)Cc2cc(NC(=O)CCN3CCOCC3)ccc2O[C@H]1CN(C)C(=O)Nc1ccc(F)cc1	1.22% (inactive)
C[C@@H]1CCCCO[C@@H](CN(C)Cc2ccncc2)[C@H](C)CN([C@H](C)CO)C(=O)c2cc(NC(=O)C3CCCCC3)ccc2O1	-3.87% (inactive)
C[C@@H]1CCCCO[C@@H](CN(C)Cc2ccc(C(=O)O)cc2)[C@H](C)CN([C@H](C)CO)C(=O)c2cc(NC(=O)CCCN(C)C)ccc2O1	-5.01% (inactive)
C[C@H](CO)N1C[C@H](C)[C@H](CN(C)Cc2ccc(C(=O)O)cc2)Oc2ncc(-c3ccc(C(=O)N(C)C)cc3)cc2C1=O	0.806% (inactive)
C[C@H](CO)N1C[C@H](C)[C@@H](CN(C)C(=O)Nc2ccc(C(F)(F)F)cc2)Oc2ccc(NC(=O)Nc3ccc4c(c3)OCO4)cc2C1=O	-10.5% (inactive)
C[C@@H]1CCCCO[C@@H](CN(C)C(=O)Nc2cccc3ccccc23)[C@H](C)CN([C@H](C)CO)C(=O)c2cc(NC(=O)CCC(F)(F)F)ccc2O1	2% (inactive)
CNC[C@@H]1Oc2ccc(NC(=O)C3CCCCC3)cc2CC(=O)N([C@@H](C)CO)C[C@H]1C	1.18% (inactive)
C=Cn1c(C(=O)O)ccc1-c1cccs1	-7.12% (inactive)
C[C@H]1CN([C@@H](C)CO)C(=O)c2cc(NC(=O)Nc3ccc4c(c3)OCO4)ccc2O[C@@H]1CN(C)C(=O)Nc1ccc(C(F)(F)F)cc1	-0.179% (inactive)
C[C@@H]1CCCCO[C@@H](CN(C)C(=O)Nc2ccc(C(F)(F)F)cc2)[C@H](C)CN([C@@H](C)CO)C(=O)c2cc(NC(=O)CCC(F)(F)F)ccc2O1	2.01% (inactive)
Cc1ccc(S(=O)(=O)Nc2ccc3c(c2)C(=O)N([C@H](C)CO)C[C@H](C)[C@@H](CN(C)Cc2ccc(C(F)(F)F)cc2)O3)cc1	-2.52% (inactive)
C[C@@H]1CN([C@@H](C)CO)C(=O)Cc2cc(NC(=O)CCCN(C)C)ccc2O[C@H]1CN(C)CC1CCCCC1	13.8% (inactive)
